The test system of test [1] is Staphylococcus aureus. In words: Antimicrobial activity against vancomycin-susceptible-, methicillin-resistant Staphylococcus aureus 1130 by microdilution method. Type of test: functional. (In general: Dilution methods test growth across graded concentrations, often in twofold steps.)
Test [2] has as its system Enterococcus faecalis. In words: Antimicrobial activity against Enterococcus faecalis HMC 571 assessed as time required to induce sub-MIC effect at 0.4 times MIC exposed for 2 hrs by plate counting method. Type of test: functional. The method, boiled down:
(§1)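 Unexposed Mueller-Hinton broth cultures (about 5 × 10^6 CFU/ml, 35°C) were handled as in the PA-SME set but without the 10× MIC pre-exposure. They were diluted 1:1,000, then given telavancin at final 0.2, 0.3 or 0.4× MIC, with a drug-free control. Viable counts were taken every 2 h until McFarland no. 1 turbidity. Effect duration comes from log10 CFU/ml-time plots; two separate experiments with new inocula.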

Test [3] relates to Staphylococcus aureus. In words: Antimicrobial activity against vancomycin-resistant-, methicillin-resistant Staphylococcus aureus 510 assessed as time required to induce post antibiotic sub-MIC effect at 0.2 times MIC pre-exposed to Telavancin for 1 hr by plate counting method.
Test [4] relates to Staphylococcus aureus. In words: Antimicrobial activity against vancomycin-resistant-, methicillin-resistant Staphylococcus aureus 510 assessed as time required to induce sub-MIC effect at 0.4 times MIC exposed for 2 hrs by plate counting method. Type of test: functional. Summed up: (§2)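 Sub-MIC effect: cultures not preexposed to drug were diluted and handled as in the PA-SME procedure in Mueller-Hinton broth with final 0.2, 0.3 or 0.4× MIC, plus a drug-free control. Viable plate counts were taken every 2 h until McFarland 1 turbidity. Duration was derived from growth curves. Two experiments were run, each with a new inoculum.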

Test [5] deals with Staphylococcus aureus. In words: Antimicrobial activity against vancomycin-intermediate-, methicillin-resistant Staphylococcus aureus 770 assessed as time required to induce sub-MIC effect at 0.3 times MIC exposed for 2 hrs by plate counting method. Type of test: functional. Summed up:
(§3)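 SME, viable plate count method: no prior drug exposure. About 5 × 10^6 CFU/ml in Mueller-Hinton broth at 35°C received 0.2, 0.3 or 0.4× MIC, alongside a drug-free tube. Counts were taken at the start, then every 2 h until McFarland no. 1 turbidity, as log10 CFU/ml against time. Two separate experiments, each with a new inoculum.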

The test system of test [6] is Staphylococcus aureus. In words: Antimicrobial activity against vancomycin-resistant-, methicillin-resistant Staphylococcus aureus 510 assessed as post-antibiotic effect at 10 times MIC pre-exposed for 1 hr by plate counting method. Type of test: functional. The method, boiled down:
(§4)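 Direct colony suspensions (~5 × 10^6 CFU/ml) were exposed to 10× MIC for 1 h at 35°C with shaking in Mueller-Hinton broth, then diluted 1:1,000 to remove drug. Viable plate counts were taken before exposure, at 0 h, then every 2 h until turbidity reached McFarland 1. PAE = T − C, the time for counts to rise 1 log10 versus the unexposed control. Two separate experiments were run.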

For test [7], the system named is Staphylococcus aureus. In words: Antimicrobial activity against heterogenous vancomycin-intermediate-, methicillin-resistant Staphylococcus aureus 873 assessed as time required to induce sub-MIC effect at 0.2 times MIC […] by plate counting method. Type of test: functional. Summed up:
as §3

The subject of test [8] is Enterococcus faecalis. In words: Antimicrobial activity against Enterococcus faecalis ATCC 29212 by microdilution method. Type of test: functional.
The test system of test [9] is Staphylococcus aureus. In words: Antimicrobial activity against heterogenous vancomycin-intermediate-, methicillin-resistant Staphylococcus aureus 618 by microdilution method. The format is functional.
Test [10] has as its system Staphylococcus aureus. In words: Antimicrobial activity against vancomycin-intermediate-, methicillin-resistant Staphylococcus aureus 770 assessed as time required to induce sub-MIC effect at 0.4 times MIC exposed for 2 hrs by plate counting method. Type of test: functional. Summed up: as §2
Test [11] deals with Staphylococcus aureus. In words: Antimicrobial activity against vancomycin-intermediate-, methicillin-resistant Staphylococcus aureus 1287 assessed as post-antibiotic effect at 10 times MIC pre-exposed to Telavancin for 1 hr by plate counting method. The format is functional. Summed up: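 Viable plate count method in Mueller-Hinton broth. Direct colony suspension inoculum of about 5 × 10^6 CFU/ml was exposed to 10× MIC for 1 h at 35°C in a shaking water bath, then diluted 1:1,000 to remove drug. Counts were taken before exposure, at 0 h, then every 2 h until McFarland no. 1 turbidity. PAE = T − C, the time to a 1 log10 rise versus an unexposed growth control.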

The subject of test [12] is Enterococcus faecalis. In words: Antimicrobial activity against Enterococcus faecalis HMC 571 assessed as post-antibiotic effect at 10 times MIC pre-exposed to Telavancin for 1 hr by plate counting method. The format is functional. Summed up: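 Organisms were suspended in Mueller-Hinton broth from overnight blood agar colonies at about 5 × 10^6 CFU/ml. Cultures were exposed to telavancin at 10× MIC for 1 h at 35°C in a shaking water bath, then diluted 1:1,000 to remove the drug, with an untreated growth control. Viable counts were taken before exposure, at 0 h, then every 2 h until McFarland no. 1 turbidity. PAE = T − C, the time to a 1 log10 rise. Two experiments.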

In a further test the test system is Streptococcus pyogenes. In words: Antimicrobial activity against Streptococcus pyogenes HMC 414 assessed as time required to induce post antibiotic sub-MIC effect at 0.3 times MIC exposed for […] by plate counting method. The format is functional. The method, boiled down: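 Mueller-Hinton broth cultures of about 5 × 10^6 CFU/ml were pre-exposed to telavancin at 10× MIC for 1 h at 35°C, then diluted 1:1,000. Telavancin was re-added to final 0.2, 0.3 or 0.4× MIC, alongside a drug-free tube. Viable counts were taken before exposure, after dilution, then every 2 h until McFarland no. 1 turbidity. Duration comes from log10 CFU/ml-versus-time plots; two separate experiments with fresh inocula.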

For test [13], the system named is Staphylococcus aureus. In words: Antimicrobial activity against vancomycin-susceptible-, methicillin-resistant Staphylococcus aureus ATCC 33591 by microdilution method. The format is functional.
Another test relates to Streptococcus agalactiae. In words: Antimicrobial activity against Streptococcus agalactiae HMC 5 assessed as time required to induce sub-MIC effect at 0.3 times MIC exposed for 2 hrs by plate counting method. Type of test: functional. The method, boiled down: as §1
Test [14] deals with Staphylococcus aureus. In words: Antimicrobial activity against heterogenous vancomycin-intermediate-, methicillin-resistant Staphylococcus aureus 873 assessed as time required to induce post antibiotic sub-MIC effect at 0.4 times MIC […] by plate counting method. The format is functional. The method, boiled down: (§5)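 PAE was first induced with 10× MIC for 1 h at 35°C (inoculum about 5 × 10^6 CFU/ml, Mueller-Hinton broth) and ended by 1:1,000 dilution. Cultures were then split and given 0.2, 0.3 or 0.4× MIC, with one tube left without drug. Viable counts were taken before exposure, after dilution, then every 2 h until McFarland no. 1 turbidity. Two separate experiments, each with a new inoculum.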

Test [15] deals with Staphylococcus aureus. In words: Antimicrobial activity against vancomycin-susceptible-, methicillin-resistant Staphylococcus aureus ATCC 33591 assessed as post-antibiotic effect at 10 times MIC pre-exposed to Telavancin for 1 hr by plate counting method. The format is functional. The method, boiled down:
as §4

For test [16], the system named is Staphylococcus aureus. In words: Antimicrobial activity against vancomycin-intermediate-, methicillin-resistant Staphylococcus aureus 1287 by microdilution method. Type of test: functional.
The subject of test [17] is Staphylococcus aureus. In words: Antimicrobial activity against vancomycin-susceptible-, methicillin-resistant Staphylococcus aureus 1306 assessed as time required to induce sub-MIC effect at 0.3 times MIC exposed for 2 hrs by plate counting method. Type of test: functional. Summed up: as §2
The subject of test [18] is Staphylococcus aureus. In words: Antimicrobial activity against vancomycin-intermediate-, methicillin-resistant Staphylococcus aureus 555 assessed as time required to induce post antibiotic sub-MIC effect at 0.2 times MIC […] by plate counting method. The format is functional. The method, boiled down:
as §5

Test [19] relates to Staphylococcus aureus. In words: Antimicrobial activity against vancomycin-intermediate-, methicillin-resistant Staphylococcus aureus 1984 by microdilution method. The format is functional.

Structures are written as SMILES. ≈ marks a conversion by molar mass, not a printed value.

Broadly, the MIC is the least concentration at which growth counts as inhibited. Low readings indicate a more susceptible organism, high ones a less susceptible organism.

For the compound `CCCCCCCCCCNCCN[C@@]1(C)C[C@H](O[C@H]2[C@H](Oc3c4cc5cc3Oc3ccc(cc3Cl)[C@@H](O)[C@@H](NC(=O)[C@@H](CC(C)C)NC)C(=O)N[C@@H](CC(N)=O)C(=O)N[C@H]5C(=O)N[C@H]3C(=O)N[C@H](C(=O)N[C@H](C(=O)O)c5cc(O)c(CNCP(=O)(O)O)c(O)c5-c5cc3ccc5O)[C@H](O)c3ccc(c(Cl)c3)O4)O[C@H](CO)[C@@H](O)[C@@H]2O)O[C@@H](C)[C@H]1O` [TELAVANCIN], the MIC with Staphylococcus aureus [1] worked out at 0.12 µg/mL (≈ 0.0684 µM); in the test with Enterococcus faecalis [8], 0.25 µg/mL (≈ 0.142 µM); in the test with Staphylococcus aureus [9] it was 0.12 µg/mL (≈ 0.0684 µM); with Staphylococcus aureus [13], 0.25 µg/mL (≈ 0.142 µM); against Staphylococcus aureus [16], 0.5 µg/mL (≈ 0.285 µM); in the test with Staphylococcus aureus [19] it was 0.25 µg/mL (≈ 0.142 µM). In addition, the PAE amounted to 9.6 h with Enterococcus faecalis [2]; 5.6 h with Staphylococcus aureus [3]; 3.6 h in the test with Staphylococcus aureus [4]; 0.8 h in the test with Staphylococcus aureus [5]; 1.3 h with Staphylococcus aureus [6]; 0 h in the test on Staphylococcus aureus [7]. The PAE was 0.8 h in the test on Staphylococcus aureus [10]; 1.2 h in the test on Staphylococcus aureus [11]; 1.5 h in the test with Enterococcus faecalis [12]; above 10.7 h with Streptococcus pyogenes; 2.1 h in the test on Streptococcus agalactiae; 6.7 h in the test on Staphylococcus aureus [14]. Besides, the PAE in the test on Staphylococcus aureus [15] worked out at 1.5 h; in the test with Staphylococcus aureus [17], 5.1 h; in the test with Staphylococcus aureus [18] it was 5.9 h.
